Activity calls are given as the source filed them. No cut-off for these calls is given here.
Tests used:
Assay type in all cases: functional, cell-based
M14 [1] = assay: Cytotoxicity against human M14 cells at 1 to 50 uM after 48 hrs by MTT assay
Procedure, shortened: (§1)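 M-14 melanoma cells grown in DMEM with 2 mM L-glutamine, 10% heat-inactivated FBS and 1% penicillin/streptomycin, used for at most 10 passages. Cells were seeded at 3 × 10^3 per well, given serial dilutions (1–50 μM) and incubated 48 h at 37 °C in humidified 5% CO2. Viability was read by MTT at 620 nm.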

M14 [2] = assay: Cytotoxicity against human M14 cells after 48 hrs by MTT assay; conditions: M14, 48 h; procedure, shortened: as §1
M14 [3] = assay: Induction of apoptosis in human M14 cells assessed as activation of caspase-3 at 50 uM after 8 to 24 hrs by Western blot analysis
M14 [4] = assay: Induction of apoptosis in human M14 cells assessed as activation of caspase-3 at 50 uM after 24 hrs by Western blot analysis presence of polycaspase inhibitor z-VAD-fmk
M14 [5] = assay: Induction of apoptosis in human M14 cells assessed as increase in hypodiploid cells after 24 hrs using propidium iodide staining by flow cytometry
Procedure, shortened: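 M-14 melanoma cells (DMEM, 2 mM L-glutamine, 10% heat-inactivated FBS, 1% penicillin/streptomycin, 37 °C, humidified 5% CO2, ≤10 passages) incubated 24 h with serial dilutions of compounds (1–50 μM). Nuclei stained with propidium iodide and analysed by flow cytometry. Apoptosis is taken as the percentage of hypodiploid nuclei versus untreated control. Three experiments, each in triplicate, means ± SEM.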

M14 [6] = assay: Induction of apoptosis in human M14 cells assessed as increase in hypodiploid cells up to 25 uM after 24 hrs using propidium iodide staining by flow cytometry
Procedure, shortened: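 M-14 cells were treated with 1–50 μM for 24 h, then collected and stained with propidium iodide. The percentage of hypodiploid (apoptotic) nuclei was measured by flow cytometry against untreated controls. Values are means ± SEM of three experiments run in triplicate.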

SMILES | Activity (M14 [1]) | IC50 (M14 [2]) [µM] | other results
C=C1CC[C@]2(C(=O)O)CC[C@]3(C)C(=CC[C@@H]4[C@@]5(C)CC[C@H](O)C(C)(C)[C@@H]5CC[C@]43C)[C@@H]2C1 | inactive | – | –
C[C@@]12C[C@@]3(O)O[C@@H](O1)[C@]1(COC(=O)c4ccccc4)[C@@H]3C[C@]12O[C@@H]1O[C@H](COC(=O)c2ccccc2)[C@@H](O)[C@H](O)[C@H]1O | inactive | – | –
C=C(C)[C@@H]1CC[C@]2(C(=O)O)CC[C@]3(C)[C@H](CC[C@@H]4[C@@]5(C)CC[C@H](O)C(C)(C)[C@@H]5CC[C@]43C)[C@@H]12 [BETULINIC ACID] | – | 50 | Activity (M14 [3]): Active; Activity (M14 [4]): inactive; Activity (M14 [5]): Dose-dependent effect
CC1(C)CC[C@]2(C(=O)O)CC[C@]3(C)C(=CC[C@@H]4[C@@]5(C)CC[C@H](O)[C@@](C)(CO)[C@@H]5CC[C@]43C)[C@@H]2C1 [HEDERAGENIN] | – | 58 | Activity (M14 [3]): Active; Activity (M14 [4]): inactive; Activity (M14 [6]): Active
O=C(O)c1ccccc1 | inactive | – | –
C=C1CC[C@@]23CC[C@]4(C)[C@@](OC2=O)([C@@H]3C1)[C@H]1O[C@H]1[C@@H]1[C@@]2(C)CC[C@H](O)[C@@](O)(CO)[C@@H]2CC[C@]14C | inactive | – | –
CC1(C)[C@@H](O)CC[C@]2(C)[C@H]3C=CC4=C(O)C(=O)C(=O)[C@@]4(C)[C@]3(C)CC[C@@H]12 | inactive | – | –
COc1cc2c(cc1O)[C@H](CO)[C@H](c1ccc(CCCO)c(OC)c1)O2 [LAWSONICIN] | – | 100 | –
C=C1CC[C@]2(C(=O)O)CC[C@]3(C)C(=CC[C@@H]4[C@@]5(C)CC[C@H](O)[C@](C)(O)[C@@H]5CC[C@]43C)[C@@H]2C1 | inactive | – | –
COc1ccc(C(C)=O)c(O)c1 | inactive | – | –
C=C(C)[C@@H]1CC[C@]2(C(=O)O)CC[C@]3(C)[C@H](CC[C@@H]4[C@@]5(C)CC[C@H](O)[C@@](C)(CO)[C@@H]5CC[C@]43C)[C@@H]12 | – | 50 | –
C[C@@]12CC(=O)[C@H]3C[C@]1(O)O[C@H](O2)[C@@H]3COC(=O)c1ccccc1 | inactive | – | –
CC1(C)CC[C@]2(C(=O)O)CC[C@]3(C)C(=CC[C@@H]4[C@@]5(C)CC[C@H](O)C(C)(C)[C@@H]5CC[C@]43C)[C@@H]2C1 [OLEANOLIC_ACID] | – | 82 | Activity (M14 [3]): Active; Activity (M14 [4]): inactive; Activity (M14 [6]): Active

Reference: ChEMBL document CHEMBL1833907, “Triterpenoid constituents from the roots of Paeonia rockii ssp. rockii” (J Nat Prod, 2011)
